From PubChem BioAssay
Sampled rows, rich in hits. Any-hit rate of the full collection: about 4%.
hERG rescue: hERG rescue from dofetilide block, primary screen, cell-based, CHO-hERG, FluxOR thallium flux, dofetilide IC70 | dofetilide IC70 present | actives 0.51% (n = 310,000) | activation (rescue from dofetilide block), less the hit threshold, % at 10 µM | Voltage-gated inwardly rectifying potassium channel KCNH2 (Homo sapiens), Q12809;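 active = activation above the mean of controls blocked by dofetilide plus 5 SD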;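 also: thallium influx through hERG after potassium depolarization seen as dye fluorescence rise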
KCNQ1 pot: potentiators or activators of KCNQ1 channel, primary screen, cell-based, thallium flux, high-throughput; Potassium voltage-gated channel subfamily KQT member 1 (Homo sapiens), P51787; CHO-K1 KCNQ1, thallium flux FluxOR fluorescence; active compounds read high; B-score at 10 µM; actives 0.35% (n = 310,000);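 active = fluorescence ratio B-score, a plate-corrected score, at least three library SD, with initial intensity B-score within 5 SD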
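Doses: Single concentration per compound, DMSO matched to controls | Test system: KCNQ1-transfected CHO-K1 cells | Timing: 90 min dye loading and 20 min compound exposure, both at room temperature | Measured by: Kinetic FluxOR thallium fluorescence, 10-s 1-Hz baseline, 110-s post-stimulus read | Medium: Assay buffer with matched DMSO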
KCNK3 inh: human KCNK3 channel inhibitors, primary screen, CHO cells, FluxOR thallium flux, B-score | Potassium channel subfamily K member 3 (Homo sapiens), O14649 | FluxOR fluorescence; active compounds read low | B-score at 10 µM | actives 0.84% (n = 340,000);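 active = B-score under library mean minus 4 SD, starting fluorescence ratio at most library mean plus 5 SD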;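 also: more negative B-score means stronger inhibition of thallium flux through KCNK3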
Target sequence (O14649 whole entry, looked up): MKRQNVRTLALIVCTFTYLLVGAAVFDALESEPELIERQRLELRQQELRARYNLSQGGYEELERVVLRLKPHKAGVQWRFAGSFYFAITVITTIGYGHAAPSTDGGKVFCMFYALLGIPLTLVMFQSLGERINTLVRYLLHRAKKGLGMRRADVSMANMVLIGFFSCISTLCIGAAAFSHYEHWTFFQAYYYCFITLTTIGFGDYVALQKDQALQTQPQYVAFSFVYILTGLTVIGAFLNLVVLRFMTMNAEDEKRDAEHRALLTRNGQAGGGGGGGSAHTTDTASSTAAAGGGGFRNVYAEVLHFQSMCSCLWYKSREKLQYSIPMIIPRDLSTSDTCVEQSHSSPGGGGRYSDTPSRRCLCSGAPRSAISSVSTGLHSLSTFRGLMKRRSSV
KCNQ1 inh: inhibitors of human KCNQ1 channel, primary screen, cell-based, thallium flux, high-throughput. CHO-K1 KCNQ1, FluxOR thallium flux fluorescence; active compounds read high. B-score at 10 µM. actives 1.3% (n = 310,000). AID 2642, 2010;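 active = compounds whose thallium flux B-score, printed positive for inhibition, exceeds three library SD while starting fluorescence stays within three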;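 also: channel opened by potassium depolarization with thallium stimulus after 20 min compound exposure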
PHOSPHO1 inh: PubChem AID 1565. inhibition, % at 13.3 µM. recombinant PHOSPHO1, absorbance phosphatase assay. actives 1.1% (n = 290,000). Phosphoethanolamine/phosphocholine phosphatase (Homo sapiens), Q8TCT1; in the data active = inhibition above about 60%
KCNK9 inh: KCNK9 potassium channel inhibitors, primary screen, HEK293 cells, thallium flux. actives 1.2% (n = 310,000). AID 488922, 2010. B-score at 10 µM. FluxOR thallium flux fluorescence; active compounds read low;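 active = ratio B-score over 3 SD below the library mean, with starting fluorescence within 5 SD of its mean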;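 also: negative B-score means less thallium flux so channel inhibition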
* hit, by the source's call.

What do the screens show for `CCOc1ccc(/C=C/C2=Cc3c(sc(NC(=O)CSc4n[nH]c(N)n4)c3C#N)C(C)(C)C2)cc1`?
hERG rescue: -16; KCNQ1 pot: inactive; KCNK3 inh: -8.8*; KCNQ1 inh: inactive; PHOSPHO1 inh: -84; KCNK9 inh: inactive

How did C/C(=N\OCc1ccccc1C#N)c1cc2ccccc2o1 do in these assays?
hERG rescue: -5; KCNQ1 pot: inactive; KCNK3 inh: inactive; KCNQ1 inh: inactive; PHOSPHO1 inh: 33; KCNK9 inh: -7.1*

What do the screens show for `CCCCn1c(SCC(=O)c2cc(OC)ccc2OC)nc2cc(S(N)(=O)=O)ccc21`?
hERG rescue: -10; KCNQ1 pot: inactive; KCNK3 inh: inactive; KCNQ1 inh: inactive; PHOSPHO1 inh: 65*; KCNK9 inh: inactive

Results for Cc1ccc(C)c(NC(=S)NC(=O)c2cncc(Br)c2)c1 ?
hERG rescue: 3; KCNQ1 pot: inactive; KCNK3 inh: inactive; KCNQ1 inh: inactive; KCNK9 inh: inactive

What do the screens show for `CCOc1ccc(NC(=O)CCN2CCN(S(=O)(=O)c3cc(Cl)ccc3OC)CC2)cc1`?
hERG rescue: -15; KCNQ1 pot: inactive; KCNK3 inh: inactive; KCNQ1 inh: inactive; PHOSPHO1 inh: 18; KCNK9 inh: inactive

Results for CCCCNc1c(-c2cccc(-c3cc(C(C)=O)cs3)c2)nc2ccc(C)cn12 ?
hERG rescue: -40; KCNQ1 pot: inactive; KCNK3 inh: inactive; KCNQ1 inh: 6*; KCNK9 inh: inactive

What do the screens show for `N#Cc1cccc(C#N)c1Oc1ccc(N)cc1`?
hERG rescue: -4; KCNQ1 pot: inactive; KCNK3 inh: inactive; KCNQ1 inh: inactive; PHOSPHO1 inh: 37; KCNK9 inh: -6.8*

What do the screens show for `COc1ccc(OCC(O)Cn2c(N)nc3c2c(=O)[nH]c(=O)n3C)cc1` (centres undefined)?
hERG rescue: -8; KCNQ1 pot: inactive; KCNK3 inh: inactive; KCNQ1 inh: inactive; PHOSPHO1 inh: 61*; KCNK9 inh: inactive

What do the screens show for `COc1ccc(-c2csc(NC(=S)NC(=O)c3ccco3)n2)cc1`?
hERG rescue: -3; KCNQ1 pot: 8*; KCNK3 inh: inactive; KCNQ1 inh: inactive; PHOSPHO1 inh: -10; KCNK9 inh: inactive

Results for CCOc1ccccc1N1CCN(Cc2cccc(OC)c2OC)CC1 ?
hERG rescue: -16; KCNQ1 pot: inactive; KCNK3 inh: inactive; KCNQ1 inh: 6*; PHOSPHO1 inh: -6; KCNK9 inh: inactive

How did Cc1ccc(-n2nc3ccc(NC(=O)C(C)C)cc3n2)cc1 do in these assays?
hERG rescue: -3; KCNQ1 pot: inactive; KCNK3 inh: inactive; KCNQ1 inh: inactive; PHOSPHO1 inh: 50; KCNK9 inh: inactive

What do the screens show for `Cc1ccc2nc(/C(C#N)=C\c3cc(C)n(-c4cccc([N+](=O)[O-])c4)c3C)[nH]c2c1`?
hERG rescue: -12; KCNQ1 pot: inactive; KCNK3 inh: inactive; KCNQ1 inh: 8*; PHOSPHO1 inh: 35; KCNK9 inh: inactive

What do the screens show for `Cc1ccc2cc(CN(Cc3ccc(F)cc3)Cc3nnnn3C3CCCC3)c(=O)[nH]c2c1`?
hERG rescue: -3; KCNQ1 pot: inactive; KCNK3 inh: inactive; KCNQ1 inh: inactive; PHOSPHO1 inh: 20; KCNK9 inh: inactive

Results for CCCn1cc(SCC(=O)Nc2ccc3c(c2)OCO3)c2ccccc21 ?
hERG rescue: -4; KCNQ1 pot: inactive; KCNK3 inh: inactive; KCNQ1 inh: inactive; PHOSPHO1 inh: -30; KCNK9 inh: inactive

What do the screens show for `Cc1ccc2c(CSc3nc4ccccc4c(=O)n3CCCO)cc(=O)oc2c1C`?
hERG rescue: -11; KCNQ1 pot: inactive; KCNK3 inh: inactive; KCNQ1 inh: inactive; PHOSPHO1 inh: 31; KCNK9 inh: -7.4*
